Only some compounds are listed: those with a hit (about 2.1% of all), similar ones and a draw of the others.
Ins promoter up: MIN6 insulin promoter up-regulation; MIN6 insulin promoter-GFP reporter, high-content imaging; stronger effect = higher value; z-score at 5 µM; hit rate 0.3% among 190,000; AID 1625;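 active means z-score above 3 at 5 µM with at least 500 cells counted in the well; inconclusive means wells under 500 cells, flagged as cytotoxic or low count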
RBBP9 inh: blocks human serine hydrolase RBBP9 | AID 1515 | inhibition, % at 7.94 µM | recombinant RBBP9, FP-Rh probe fluorescence polarization | hit rate 0.2% among 220,000;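 active means inhibition above the campaign mean of all tested compounds plus 3 SD, cut at about 14% in these data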;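 further: plate controls were DMSO wells with RBBP9 for no effect and wells lacking RBBP9 protein for full effect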
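Measured by – fluorescence polarization · Test system – RBBP9 protein · Input – 2.5 µM RBBP9 dispensing solution, before mixing · Measure – percent inhibition from mP, scaled between DMSO and no-protein wells · Benchmarks – DMSO-treated enzyme wells and wells lacking RBBP9 · Times – preincubation 30 min plus labeling 45 min at 25 °C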
Arbovirus inh: blocks arbovirus infection; arbovirus infection cell-based antiviral screen; inhibition, % at 10 µM; hit rate 0.37% among 200,000; AID 1251; in the data active means inhibition above about 30%
INS promoter inh: TRM-6 insulin promoter activity inhibition | hit rate 0.9% among 130,000 | TRM-6 cells (human fetal islet line), insulin promoter-eGFP reporter, imaging; reporter expression induced with tamoxifen | AID 1273 | inhibition, % at 2 µM;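 active means inhibition above the mean plus 3 SD, with well images judged a real hit on visual review, cut at about 60% in these data, passing the limit was not always enough; inconclusive means inhibition over the cutoff but images rejected on review; inactive means inhibition not above the cutoff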
PKD1 inh: PKD1 (human) kinase inhibition. Q15139. PKD1 kinase fluorescence polarization assay. inhibition, % (concentration not given with the values). hit rate 0.056% among 200,000. AID 797; in the data active means inhibition above about 50%
Target sequence (Q15139 whole entry, looked up): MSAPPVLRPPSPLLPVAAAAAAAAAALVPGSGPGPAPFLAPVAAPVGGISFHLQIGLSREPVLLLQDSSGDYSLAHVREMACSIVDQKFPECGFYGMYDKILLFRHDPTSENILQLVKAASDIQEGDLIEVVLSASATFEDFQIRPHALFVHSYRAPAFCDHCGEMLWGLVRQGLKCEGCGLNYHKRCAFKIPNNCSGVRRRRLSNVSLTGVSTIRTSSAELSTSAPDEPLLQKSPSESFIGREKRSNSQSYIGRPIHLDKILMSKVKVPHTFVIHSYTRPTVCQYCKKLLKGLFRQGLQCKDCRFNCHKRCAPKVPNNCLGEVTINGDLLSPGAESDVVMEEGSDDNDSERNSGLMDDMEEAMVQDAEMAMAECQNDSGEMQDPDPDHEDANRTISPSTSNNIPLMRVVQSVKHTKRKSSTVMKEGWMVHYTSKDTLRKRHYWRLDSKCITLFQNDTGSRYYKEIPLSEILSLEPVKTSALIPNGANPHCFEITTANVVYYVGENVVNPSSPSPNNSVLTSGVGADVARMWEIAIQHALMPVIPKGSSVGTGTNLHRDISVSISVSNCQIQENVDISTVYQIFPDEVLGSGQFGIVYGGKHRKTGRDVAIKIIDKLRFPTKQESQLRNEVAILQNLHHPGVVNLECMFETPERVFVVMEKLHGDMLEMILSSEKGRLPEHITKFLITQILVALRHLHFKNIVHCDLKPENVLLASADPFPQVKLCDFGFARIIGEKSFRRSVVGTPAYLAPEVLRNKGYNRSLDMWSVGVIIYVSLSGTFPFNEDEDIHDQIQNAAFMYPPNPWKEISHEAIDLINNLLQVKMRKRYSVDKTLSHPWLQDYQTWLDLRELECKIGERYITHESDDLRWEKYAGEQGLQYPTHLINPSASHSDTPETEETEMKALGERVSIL
Autophagy HCS: alters autophagy in cells; MEF GFP-LC3 puncta imaging; test concentration mostly 10 µM; calls only at 10 µM (by protocol); hit rate 0.98% among 190,000; AID 463193;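 active means percentage of spot-positive cells more than 3 SD above its plate mean, without a fluorescence outlier flag or 80% toxicity; inconclusive means no clear call, values can overlap the other calls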;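 further: spot-positive cell cutoff set from DMSO-treated cells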
* = called active by the depositor; i = inactive; ? = inconclusive; / = not tested or not shown; + = active, no number.

SMILES	Ins promoter up	RBBP9 inh	Arbovirus inh	INS promoter inh	PKD1 inh	Autophagy HCS
CCCNC(=O)c1cccc(COCC(F)(F)C(F)F)c1	0.85	-9.3	-3.8	-225.0	-9.4	i
O=C(NCc1cccnc1)c1ccc(NC(=O)c2ccco2)cc1	1.47	-4.6	-0.7	79.0*	-6.9	i
CCc1sc2nc(SCC(=O)Nc3cc(C)on3)n(-c3cccc(OC)c3)c(=O)c2c1C	0.17	-1.1	-14.5	20.0	-0.1	+
CCc1ccc2nc(SCC(=O)N3CCCCC3)c(C#N)cc2c1	/	-11.3	2.8	-192.3	-2.2	i
CC1CN(C(c2ccco2)c2sc3ncnn3c2O)CC(C)O1 (stereo not given)	-0.86	-6.8	2.0	/	-10.1	i
O=C(NC(=S)NC1CCCc2ccccc21)c1ccco1 (stereo not given)	-0.81	-8.4	7.5	/	5.7	+
Cc1cc(N/N=C/c2ccccc2O)nc(-c2ccccc2O)n1	-0.67	-31.5	-13.8	-53.9	2.4	i
CCOc1cc(-c2cc(-c3ccc(C)cc3)nc(N)c2C#N)ccc1O	-0.13	-6.0	-11.9	40.7	-3.9	+
COc1ccc(-c2cc(N3C(=O)Nc4ccccc4N3O)n[nH]2)cc1	0.7	-3.3	3.4	/	-0.9	i
CCN(Cc1ccncc1)Cc1c(O)ccc2cc(Br)ccc12	1.02	-4.3	30.9*	-13.3	-5.5	i
O=C(/C=C/c1ccccc1)NC1CC2CCCC(C1)N2Cc1ccccc1 (stereo not given)	-0.49	-1.5	/	/	/	/
Cc1cc(=O)oc2cc(OC(=O)c3cncc(Br)c3)ccc12	0.21	-5.5	-1.5	0.0	-4.6	i
COc1ccc(-c2nn(-c3ccccc3)cc2C(=O)O)cc1	0.76	8.9	3.9	/	0.3	i
CC(C)(C)c1nnc(NC(=O)CN2C(=O)C3C4C=CC(C4)C3C2=O)s1 (stereo not given)	0.24	-3.7	6.5	75.0*	8.2	i
Cc1ccc(C2=NN(C(=O)c3cccs3)C(c3ccccc3O)C2)cc1 (stereo not given)	-0.17	-4.0	-1.0	/	2.1	+
N#Cc1c(C(F)(F)F)cc(-c2ccco2)nc1SCc1ccccn1	1.23	-2.9	3.1	-371.4	2.6	+
CCc1ccc(N(C(C)=O)c2nc(CCl)cs2)cc1	-0.87	-4.9	2.6	/	-10.2	i
Cc1ccc(-n2cc(-c3ccccc3)c3c(N4CCN(C)CC4)ncnc32)cc1	-0.74	-0.1	-38.9	58.3	9.1	i
O=C1CCC(C(=O)NCCCn2ccnc2)N1 (stereo not given)	0.65	-1.4	-1.1	-14.3	6.0	+
CC(C)Cn1cnc2c(c(-c3ccccc3)c(-c3ccccc3)n2Cc2ccco2)c1=N	-3.58	-6.8	-30.2	-28.6	3.0	+
CC1CC(C)CN(C(=O)c2cccc3c2-c2ccccc2C3=O)C1 (stereo not given)	3.97*	-1.8	/	/	/	/
COc1ccc(Cl)c(N2CCN(CCCNC(=O)Nc3ccc(C)cc3)CC2)c1	-1.09	-15.7	-34.9	9.1	-1.5	+
CCN(c1cccc(C)c1)S(=O)(=O)c1ccc2c3c(cccc13)C(=O)N2	/	-13.6	-10.0	67.4	-6.1	i
Cc1ccc(C(=O)NCCCn2ccnc2)cc1[N+](=O)[O-]	5.54*	0.8	1.1	33.3	-1.2	i
CCOC(=O)c1sc2nc(CSc3ccccc3)nc(N3CCC(C(N)=O)CC3)c2c1C	-1.09	-2.6	-25.4	-35.3	-14.5	i
SMILES	Ins promoter up	RBBP9 inh	Arbovirus inh	INS promoter inh	PKD1 inh	Autophagy HCS
CCC(C)(C(=O)NC1CCCC1)N(C(=O)CNC(C)=O)c1ccccc1 (stereo not given)	3.46*	-9.4	2.4	/	-9.7	i
COc1ccc(-c2nn(-c3ccccc3)cc2C(=O)N2c3ccc(C)cc3C3CN(C)CCC32)cc1 (stereo not given)	-1.25	-10.0	-29.7	/	-1.5	+
COc1ccc(Cn2c3ccc(OC)cc3c3nc4ccccc4nc32)cc1	0.6	-5.8	-17.5	/	-8.4	+
CCNc1nc(Oc2ccc(=O)n(C)n2)nc(N2CCOCC2)n1	0.52	-5.1	-4.0	-35.7	5.1	i
CC(C)N(Cc1cc2ccccc2[nH]c1=O)C(=O)C1CCCCC1	0.39	0.7	6.4	/	3.4	+
NC(=O)CC(NC(=O)Cc1cccc2ccccc12)c1ccc(NCc2ccc(F)cc2)c([N+](=O)[O-])c1 (stereo not given)	-0.46	/	/	/	/	/
CCn1nnnc1NC(=O)c1ccc2ccccc2c1	-0.14	10.6	3.5	9.1	1.5	i
O=C(COC(=O)c1ccc(Br)o1)Nc1nc2c(F)c(F)c(F)cc2s1	0.13	-22.8	/	/	/	/
CCOC(=O)N1CCN(C(=O)C2c3cc(OC)c(OC)cc3C(=O)N3CCc4ccccc4C23)CC1 (stereo not given)	/	-6.9	9.2	80.0*	2.0	i
COc1cccc(N2CC(O)=C(c3nc4ccccc4c(=O)[nH]3)C2=N)c1	0.42	4.9	-8.6	-73.3	0.2	+
COc1ccccc1NC(=O)/C=C1\NC(=O)CS1	-0.08	3.4	13.3	-58.3	-0.7	i
COc1ccc(C2N(Cc3ccccc3)CCN2Cc2ccccc2)cc1[N+](=O)[O-]	-0.06	-6.5	-5.7	-5.9	4.3	+
Cn1c(CCc2ccccc2)nnc1SCC(=O)N1CCOCC1	/	-6.6	0.6	-322.2	16.2	i
CCOc1ncccc1C(=O)OCC(=O)NCCc1ccccc1	0.67	6.1	-1.4	40.0	-5.4	i
COC(=O)C1=C(C)N=C2SC(C#N)=C(N)N2C1c1ccc(OC)cc1 (stereo not given)	-0.68	-5.9	-0.5	/	14.4	i
CCCSc1nc(C)nc2c1c(=O)n(C)c(=O)n2C	1.23	-8.0	-1.6	/	0.6	+
Cc1[nH]c2ccccc2c1/C=N/Nc1ccc([N+](=O)[O-])cc1	/	10.1	-3.0	/	2.2	+
COc1ccc2c(c1)c1nc3ccccc3nc1n2Cc1ccc(OC(C)C)c(OC)c1	0.95	-13.3	-4.8	-76.5	4.7	+
CCC(C)(C(=O)NC1CCCCC1)N(C(=O)c1ccccn1)c1ccccc1 (stereo not given)	0.37	-4.4	11.8	-20.7	-2.7	i
O=C(NCCCn1ccnc1)Nc1ccc(Cl)cc1	0.02	-2.1	7.1	76.9*	-7.5	i
CN1CCN(c2ccc(Cl)cc2NC(=O)c2nn(-c3ccccc3)c(=O)c3ccccc23)CC1	-0.3	-2.4	-6.6	27.3	3.6	i
CCOc1cc2c3c(c1)C1(OCCO1)C(=O)N3C(C)(C)CC2C (stereo not given)	/	-8.0	-0.6	50.0	1.1	i
Cc1cc(C)cc(NC(=O)CSc2nc3ccncc3[nH]2)c1	0.53	-8.5	3.8	/	-4.4	i
COc1cc2c(cc1OC)C(C(=O)NC1CC1)C1c3ccccc3CCN1C2=O (stereo not given)	/	1.4	2.1	/	-11.0	/
CCC(C)(C)n1nnnc1C(c1ccc(OC)c(OC)c1)N1CCN(c2cccc(OC)c2)CC1 (stereo not given)	/	-2.3	11.6	-41.4	3.0	i
O=C(N/N=C/c1ccc(O)cc1)c1nc(-c2ccccc2)n(-c2ccccc2)n1	0.1	6.6	-1.4	10.3	-3.9	i
Cc1[nH]c(=O)[nH]c(=O)c1S(=O)(=O)N1CCC(C(=O)NC(C)c2ccccc2)CC1 (stereo not given)	0.43	-9.6	0.8	5.6	-14.2	i
